# CSC inhib: blocks cancer stem cells | inhibition, % at 7.5 µM | 300,000 compounds, 1.1% hits | cancer stem cell-like cells viability, luminescence; in the data active means inhibition above about 75%; tested in HMLE shEcad cells
# Beta cell apopt: beta cell apoptosis inhibition; protection from apoptosis, % (no concentration beside the values); INS-1E cytokine-induced death, ATP luminescence, 48 h; percent of positive-control rescue, neutral wells zero; 300,000 compounds, 0.8% hits;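 active means Every replicate reaches about 75%, or at least half do and their mean reaches it too, limit read from the data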;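 further: higher means more ATP so stronger rescue from cytokine killing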
# T cruzi inh: blocks replication of Trypanosoma cruzi. AID 1885. T. cruzi beta-gal in NIH3T3, luminescence, 90 h. inhibition, % (test concentration not listed). 300,000 compounds, 1.4% hits;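 active means mean inhibition across valid replicates above about 55%, limit read from the data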;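 further: signal also drops with host cell toxicity which is not excluded here; higher percent means less beta-gal luminescence so fewer parasites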
#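 System – NIH/3T3 host cells with β-galactosidase reporter T. cruzi · Doses – single 50 nL compound addition per well in DMSO · Reagent – 5000 T. cruzi trypomastigotes/well · Medium – Low-serum DMEM with 2% FBS · Timing – ≥90 h infection period, 3 h prior cell attachment · Evaluation – parasite load inhibition, % · Technique – GalScreen luminescence, 60 min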
# Efflux pump inh: inhibitors of Candida antifungal efflux pumps expressed in yeast | S. cerevisiae Candida pump triplex, Nile Red efflux | inhibition, % at 10 µM | 330,000 compounds, 0.44% hits | AID 485275;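 active means plate passing quality check with inhibition over a set limit, or well fluorescence over plate mean plus 4 SD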;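 further: Nile Red retained in pooled yeast measured as flow cytometry median fluorescence; higher means more Nile Red kept so more efflux inhibition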
# Mot1-301 SUMO: SUMOylation pathway inhibition by Mot1-301 growth rescue | S. cerevisiae Mot1-301 growth rescue, ATP luminescence, 38.5C; percent above DMSO median, 100 means doubled | growth rescue, % at 18.8 µM | 320,000 compounds, 1% hits | AID 2716;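 active means every valid replicate shows activation above 250% relative to neutral control wells; inactive means the rest, any valid replicate at or below 250%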
# WT yeast gro inh: growth inhibition of WT yeast, mitochondrial fusion screen; mitochondrial fusion phenotypic screen, WT strain; inhibition, % at 10 µM; 190,000 compounds, 2.1% hits; AID 1362; in the data active means inhibition above about 58%; tested in S. cerevisiae
# Numbers stand for hits; 0 = inactive; ? = inconclusive; - = not tested or not shown. An excerpt weighted towards active compounds, which were near 4.8% of everything screened.
SMILES,CSC inhib,Beta cell apopt,T cruzi inh,Efflux pump inh,Mot1-301 SUMO,WT yeast gro inh
Cc1sc2nc(CN(Cc3cccs3)C(=O)NC3CCCCC3)[nH]c(=O)c2c1C,0,0,0,0,0,66
CCOC(=O)CN1C(c2ccc(O)cc2)Nc2ccc(Br)cc2C1c1ccccc1 (stereo unspecified),0,0,0,0,0,95.6
O=C(N/N=C/c1ccc([N+](=O)[O-])o1)C(O)c1ccccc1 (stereo unspecified),0,-,75.8,0,0,-
CCOc1cc(/C=N/NC(=O)Cn2nc([N+](=O)[O-])cc2C)cc(Br)c1OCc1ccccc1C,0,0,57,0,0,0
Fc1ccc(CN2CCCN(Cc3nc(-c4ccc5c(c4)OCO5)no3)CC2)cc1,-,0,67,0,0,0
O=C(NNS(=O)(=O)c1ccccc1[N+](=O)[O-])c1cccnc1,0,0,0,0,0,-
COc1ccc(NC(=S)N(CCCN2CCCC2)Cc2cccn2Cc2ccc(Cl)cc2)cc1Cl,0,0,0,0,0,87
O=C(Cc1ccccc1)NCC(=O)N1CCCCCC1,0,0,0,0,0,0
Cc1onc(-c2ccccc2)c1C(=O)Nc1sc2c(c1C(N)=O)CCC2,0,0,0,0,0,0
C1=CC2=NC34CCCCC3CC3=C(CCCC3)N4C2=CC1=NC1CCCCC1 (stereo unspecified),0,0,?,0,0,-
COc1ccc2[nH]c(-c3ccc(C)cc3)cc(=O)c2c1,0,0,0,0,0,0
Cc1ccc(NC(=O)CC2NCCNC2=O)cc1Cl (stereo unspecified),0,0,0,0,0,0
CN(Cc1ccccc1)c1ccc(C(CC(N)=O)NC(=O)c2ccc(Br)cc2)cc1[N+](=O)[O-] (stereo unspecified),0,0,0,0,0,-
O=C(Nc1cccc(S(=O)(=O)N2CCCCC2)c1)c1ccc(N2CCCC2=O)cc1,-,0,-,0,0,-
Cc1c(CC(=O)O)c(=O)oc2c(C)c(OCc3ccccc3)ccc12,0,0,0,0,0,-
COC(=O)c1c(-c2ccc(OC)cc2)oc2ccc(-c3cc(OC)c(OC)c(OC)c3)cc12,100,0,0,0,0,-
CC(C)OP(=O)(c1ccc(N(C)C)cc1)C(O)c1ccc(N(C)C)cc1 (stereo unspecified),0,0,0,0,0,-
CCc1c(C2(O)CCCCC2)[nH]c2cc(C(F)(F)F)ccc12,130,109,0,0,325,-
COc1cc(/C=N/NC(=O)c2ccc(F)cc2)ccc1OC(=O)c1ccco1,0,0,0,0,0,0
CCOc1ccc(CCNC(=O)COC(=O)c2cc(=O)[nH]c3ccccc23)cc1OCC,0,0,0,0,0,-
O=C(COc1ccc([N+](=O)[O-])cc1)NCC(c1cccs1)N1CCOCC1 (stereo unspecified),0,0,0,0,0,-
Oc1nc(Nc2ccc(Cl)cc2Cl)sc1/C=C1\C=Nc2ccccc21,0,-,0,0,0,83
COc1cc(C(=O)Oc2ccccc2/C=N/NC(=O)c2ccc(Cl)cc2)cc(OC)c1OC,0,-,67,0,0,0
COc1cccc(OCCNC(=O)c2cc([N+](=O)[O-])cc([N+](=O)[O-])c2)c1,0,0,61,0,0,0
CCOC(=O)NN1C(=O)c2ccccc2NC1c1cccs1 (stereo unspecified),0,0,0,0,0,-
SMILES,CSC inhib,Beta cell apopt,T cruzi inh,Efflux pump inh,Mot1-301 SUMO,WT yeast gro inh
COc1cc(CNC2CCCC2)cc(Cl)c1OCc1ccccc1F,0,0,58,0,0,0
COc1ccccc1NC(=O)COC(=O)c1ccccn1,0,0,0,0,0,-
COc1cccc(C2/C(=C(\O)c3ccc4c(c3)OCCO4)C(=O)C(=O)N2CCN(C)C)c1 (stereo unspecified),-,0,-,0,352,0
Cc1nc2ccccn2c1C(=O)/C=C/c1cccc([N+](=O)[O-])c1,88.2,102.4,0,0,0,0
Cc1ccc(NC(=O)c2cc(C)n(-c3cccc(C)c3)c2C)cc1,0,0,0,0,0,62
CC(=O)Nc1ccc(C(=O)NNC(=O)c2cc([N+](=O)[O-])cc([N+](=O)[O-])c2)cc1,0,0,0,0,0,0
CCCCOc1cc(NCc2ccccc2)c2ncn(C(C)C)c2c1,-,80,-,0,0,-
N#Cc1cc2nc(O)c(O)nc2cc1[N+](=O)[O-],0,0,-,0,0,-
Cn1ccsc1=NC(=O)c1ccc([N+](=O)[O-])o1,0,0,60,0,0,-

# Bioassay records as filed in PubChem.
